Among the data in ChEMBL document CHEMBL1806410, “Design and synthesis of pyridine-substituted itraconazole analogues with improved antifungal activities, water solubility and bioavailability” (Bioorg Med Chem Lett, 2011) are MIC values, retold here.

Type in all cases: functional
The subject of assay [1] is Aspergillus flavus. Kind of assay: Antifungal activity against Aspergillus flavus JLC 30784 by broth microdilution method. Put shortly:
(§1)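 MICs were determined by broth microdilution following NCCLS guidelines (M38-P for filamentous fungi). The panel covered four yeast species and two Aspergillus species, with two strains per species. Itraconazole served as positive control.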
(In broth dilution the organism is exposed to a series of concentrations in liquid medium.)

The test system of assay [2] is Pichia kudriavzevii. Kind of assay: Antifungal activity against Candida krusei JLC 30386 by broth microdilution method. In a few lines: as §1
In assay [3] the test system is Cryptococcus neoformans. Put plainly: Antifungal activity against Cryptococcus neoformans JLC 50122 by broth microdilution method. In a few lines:
as §1

The test system of assay [4] is Aspergillus fumigatus. Kind of assay: Antifungal activity against Aspergillus fumigatus JLC 30506 by broth microdilution method. Put shortly: as §1
Assay [5] relates to Candida albicans. Put plainly: Antifungal activity against Candida albicans JLC 31374 by broth microdilution method. Put shortly: as §1
Assay [6] has as its system Candida parapsilosis. Put plainly: Antifungal activity against Candida parapsilosis JLC 30365 by broth microdilution method. As to conditions: Lodderomyces parapsilosis. Put shortly: as §1
In assay [7] the test system is Candida albicans. Put plainly: Antifungal activity against Candida albicans JLC 30364 by broth microdilution method. Put shortly: as §1
For assay [8], the system named is Pichia kudriavzevii. Put plainly: Antifungal activity against Candida krusei JLC 30366 by broth microdilution method. Put shortly: as §1
The test system of assay [9] is Candida parapsilosis. Kind of assay: Antifungal activity against Candida parapsilosis JLC 30275 by broth microdilution method. The conditions noted are these: Lodderomyces parapsilosis. Put shortly: as §1
Assay [10] concerns Aspergillus fumigatus. Kind of assay: Antifungal activity against Aspergillus fumigatus JLC 30883 by broth microdilution method. Put shortly:
as §1

Assay [11] deals with Aspergillus flavus. Kind of assay: Antifungal activity against Aspergillus flavus JLC 40437 by broth microdilution method. In a few lines: as §1
Assay [12] relates to Cryptococcus neoformans. Put plainly: Antifungal activity against Cryptococcus neoformans JLC 50123 by broth microdilution method. In a few lines: as §1

The term MIC denotes the least concentration at which growth counts as inhibited. A low value points to inhibition by little substance.

In brackets after ≈: the same amount, converted by molar mass.

Consider `CC(CCO)n1ncn(-c2ccc(N3CCN(c4ccc(OC[C@H]5CO[C@](Cn6cncn6)(c6ccc(F)cc6F)O5)cc4)CC3)nc2)c1=O` (some centres not stated), for which the MIC was 4 µg/mL (≈ 5.8 µM) against Aspergillus flavus [1]; 2 µg/mL (≈ 2.9 µM) with Pichia kudriavzevii [2]; 0.0625 µg/mL (≈ 0.0906 µM) against Cryptococcus neoformans [3]; 4 µg/mL (≈ 5.8 µM) with Aspergillus fumigatus [4]; less than 0.0625 µg/mL in the assay on Candida albicans [5]; less than 0.0625 µg/mL against Candida parapsilosis [6]. Moreover, the MIC was less than 0.0625 µg/mL in the assay on Candida albicans [7]; 2 µg/mL (≈ 2.9 µM) with Pichia kudriavzevii [8]; less than 0.0625 µg/mL against Candida parapsilosis [9]; 4 µg/mL (≈ 5.8 µM) with Aspergillus fumigatus [10]; 4 µg/mL (≈ 5.8 µM) against Aspergillus flavus [11]; 0.0625 µg/mL (≈ 0.0906 µM) in the assay with Cryptococcus neoformans [12].
`CCC(C)n1ncn(-c2ccc(N3CCN(c4ccc(OC[C@H]5CO[C@](Cn6cncn6)(c6ccc(F)cc6F)O5)cc4)CC3)cn2)c1=O` (some centres not stated): the MIC is 0.5 µg/mL (≈ 0.742 µM) against Aspergillus flavus [1]; 0.0625 µg/mL (≈ 0.0928 µM) with Pichia kudriavzevii [2]; 1 µg/mL (≈ 1.48 µM) against Cryptococcus neoformans [3]; 0.5 µg/mL (≈ 0.742 µM) in the assay with Aspergillus fumigatus [4]; 0.03 µg/mL (≈ 0.0445 µM) in the assay with Candida albicans [5]; 0.5 µg/mL (≈ 0.742 µM) in the assay with Candida parapsilosis [6]. Further, the minimum inhibitory concentration (MIC) against Candida albicans [7] turned out to be 0.03 µg/mL (≈ 0.0445 µM); with Pichia kudriavzevii [8] it was 0.0625 µg/mL (≈ 0.0928 µM); in the assay on Candida parapsilosis [9], 0.5 µg/mL (≈ 0.742 µM); in the assay on Aspergillus fumigatus [10], 0.5 µg/mL (≈ 0.742 µM); with Aspergillus flavus [11], 0.5 µg/mL (≈ 0.742 µM); in the assay on Cryptococcus neoformans [12], 1 µg/mL (≈ 1.48 µM).
Turning to `CC(C)Cn1ncn(-c2ccc(N3CCN(c4ccc(OC[C@H]5CO[C@](Cn6cncn6)(c6ccc(F)cc6F)O5)cc4)CC3)cn2)c1=O`, the MIC against Aspergillus flavus [1] worked out at 0.0625 µg/mL (≈ 0.0928 µM); in the assay with Pichia kudriavzevii [2] it was 0.125 µg/mL (≈ 0.186 µM); in the assay on Cryptococcus neoformans [3], 0.25 µg/mL (≈ 0.371 µM); against Aspergillus fumigatus [4], 0.125 µg/mL (≈ 0.186 µM); in the assay on Candida albicans [5] it was 0.015 µg/mL (≈ 0.0223 µM); in the assay on Candida parapsilosis [6], 0.25 µg/mL (≈ 0.371 µM). Besides, the MIC was determined as 0.015 µg/mL (≈ 0.0223 µM) against Candida albicans [7]; 0.125 µg/mL (≈ 0.186 µM) with Pichia kudriavzevii [8]; 0.25 µg/mL (≈ 0.371 µM) against Candida parapsilosis [9]; 0.125 µg/mL (≈ 0.186 µM) against Aspergillus fumigatus [10]; 0.0625 µg/mL (≈ 0.0928 µM) in the assay on Aspergillus flavus [11]; 0.25 µg/mL (≈ 0.371 µM) against Cryptococcus neoformans [12].
In the case of `CCC(CC)n1ncn(-c2ccc(N3CCN(c4ccc(OC[C@H]5CO[C@](Cn6cncn6)(c6ccc(F)cc6F)O5)cc4)CC3)cn2)c1=O`, the MIC was found to be 0.0625 µg/mL (≈ 0.0909 µM) in the assay on Aspergillus flavus [1]; 0.125 µg/mL (≈ 0.182 µM) against Pichia kudriavzevii [2]; 0.125 µg/mL (≈ 0.182 µM) with Cryptococcus neoformans [3]; 0.5 µg/mL (≈ 0.727 µM) in the assay with Aspergillus fumigatus [4]; 0.0625 µg/mL (≈ 0.0909 µM) with Candida albicans [5]; 0.5 µg/mL (≈ 0.727 µM) in the assay on Candida parapsilosis [6]. Moreover, the minimum inhibitory concentration (MIC) with Candida albicans [7] was found to be 0.0625 µg/mL (≈ 0.0909 µM); against Pichia kudriavzevii [8], 0.125 µg/mL (≈ 0.182 µM); in the assay on Candida parapsilosis [9], 0.5 µg/mL (≈ 0.727 µM); in the assay on Aspergillus fumigatus [10] it was 0.5 µg/mL (≈ 0.727 µM); against Aspergillus flavus [11] it was 0.0625 µg/mL (≈ 0.0909 µM); against Cryptococcus neoformans [12] it was 0.125 µg/mL (≈ 0.182 µM).
Turning to `CC(CO)n1ncn(-c2ccc(N3CCN(c4ccc(OC[C@H]5CO[C@](Cn6cncn6)(c6ccc(F)cc6F)O5)cc4)CC3)cn2)c1=O` (some centres not stated), the MIC amounted to 0.125 µg/mL (≈ 0.185 µM) with Aspergillus flavus [1]; 0.0625 µg/mL (≈ 0.0925 µM) against Pichia kudriavzevii [2]; 0.0625 µg/mL (≈ 0.0925 µM) with Cryptococcus neoformans [3]; 1 µg/mL (≈ 1.48 µM) with Aspergillus fumigatus [4]; 0.0625 µg/mL (≈ 0.0925 µM) in the assay with Candida albicans [5]; 0.5 µg/mL (≈ 0.74 µM) with Candida parapsilosis [6]. Moreover, the MIC with Candida albicans [7] worked out at 0.0625 µg/mL (≈ 0.0925 µM); with Pichia kudriavzevii [8], 0.0625 µg/mL (≈ 0.0925 µM); against Candida parapsilosis [9], 0.5 µg/mL (≈ 0.74 µM); against Aspergillus fumigatus [10], 1 µg/mL (≈ 1.48 µM); with Aspergillus flavus [11], 0.125 µg/mL (≈ 0.185 µM); against Cryptococcus neoformans [12], 0.0625 µg/mL (≈ 0.0925 µM).
`O=c1n(-c2ccc(N3CCN(c4ccc(OC[C@H]5CO[C@](Cn6cncn6)(c6ccc(F)cc6F)O5)cc4)CC3)cn2)cnn1CCO`: the minimum inhibitory concentration (MIC) against Aspergillus flavus [1] was 0.03 µg/mL (≈ 0.0453 µM); with Pichia kudriavzevii [2], 0.03 µg/mL (≈ 0.0453 µM); in the assay with Cryptococcus neoformans [3] it was less than 0.0156 µg/mL; against Aspergillus fumigatus [4], 0.5 µg/mL (≈ 0.756 µM); with Candida albicans [5] it was less than 0.0156 µg/mL; in the assay with Candida parapsilosis [6], 0.0156 µg/mL (≈ 0.0236 µM). For the same molecule, the MIC against Candida albicans [7] was less than 0.0156 µg/mL; against Pichia kudriavzevii [8], 0.03 µg/mL (≈ 0.0453 µM); against Candida parapsilosis [9], 0.0156 µg/mL (≈ 0.0236 µM); with Aspergillus fumigatus [10], 0.5 µg/mL (≈ 0.756 µM); in the assay on Aspergillus flavus [11], 0.03 µg/mL (≈ 0.0453 µM); with Cryptococcus neoformans [12], less than 0.0156 µg/mL.
